Test results from ChEMBL document CHEMBL1687759, “Functional selection of hepatitis C virus envelope E2-binding Peptide ligands by using ribosome display” (Antimicrob Agents Chemother, 2010).
Activity calls are given as the source filed them. Where a SMILES comes first, the peptide text is derived from it.

Columns and labels:
[1] = Binding affinity to HCV envelope glycoprotein E2 by surface plasmon resonance assay; design: species or system Hepacivirus hominis
In short: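 Surface plasmon resonance on a Biacore 1000 measured binding of E2 protein to the peptides. K_on and K_off were calculated from the association and dissociation phases of the best-fitted binding curves.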

[2] = test system: Hepacivirus hominis; experiment: Inhibition of HCV envelope glycoprotein E2 to human Huh 7.5.1 cells after 1 hr by flow cytometry relative to control
In short: (§1)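 E2 protein (0.25 μg) was preincubated with peptide (250 nM, or a concentration series), 120 nM CD81, 50 IU heparin, or combinations in 100 μl PBS for 1 h at 37°C. The mix was added to 1 × 10⁶ Huh-7.5.1 cells for 30 min at 37°C. Cell-bound E2 was stained with anti-E2 polyclonal and PE anti-rabbit IgG and measured by flow cytometry. Percent inhibition was calculated (means ± SEM, 3–4 experiments).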

[3] = test system: Hepatitis C virus subtype 1a; experiment: Binding affinity to HCV 1a envelope glycoprotein E2
In short: (§2)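 HepG2 cells stably expressing E1E2 of genotypes 1–6 were established by G418 selection, with parental HepG2 as control. E2 of each genotype was detected with the selected peptide (means ± SEM, three independent experiments).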

[4] = test system: Hepacivirus hominis; experiment: Ratio of binding affinity for HCV 1a envelope glycoprotein E2 to binding affinity for HCV 6a envelope glycoprotein E2; in short: as §2
[5] = test system: Hepatitis C virus; experiment: Binding affinity to HCV in […] healthy human serum after 1 hr by sandwich ELISA; type: cell-free; conditions: Hepacivirus hominis
In short: (§3)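 Sandwich ELISA with wells coated with 0.3 nM peptide and blocked with 2% BSA at 4°C overnight. Serum (100 μl) from HCV antibody/RNA-positive patients (n = 50) or negative healthy donors (n = 55) was incubated 30 min at 37°C. Captured particles were detected with rabbit anti-E2 polyclonal (1:150, 1 h, 37°C), then HRP-labelled reagent, read at A450, and analysed by a nonparametric method.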

[6] = test system: Hepatitis C virus; experiment: Antiviral activity against HCV 2a JFH-1 in human Huh 7.5.1 cells cytoplasm assessed as inhibition of viral infection at 100 to 500 nM after 4 hrs by immunofluorescence staining; type: functional, organism-based; conditions: Hepacivirus hominis
In short: (§4)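 Cells were washed and E2 was read out in two ways. Western blot used anti-E2 with β-actin as the internal control. Immunofluorescence used 4% paraformaldehyde fixation, rabbit anti-E2 with FITC anti-rabbit IgG for 4 h, and PI nuclear stain. Mean fluorescence was measured by confocal microscopy (means ± SEM, three experiments).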

[7] = test system: Hepacivirus hominis; experiment: Ratio of binding affinity for HCV 2a envelope glycoprotein E2 to binding affinity for HCV 3a envelope glycoprotein E2; in short: as §2
[8] = test system: Hepacivirus hominis; experiment: Ratio of binding affinity for HCV 1b envelope glycoprotein E2 to binding affinity for HCV 5a envelope glycoprotein E2; in short: as §2
[9] = test system: Hepatitis C virus; experiment: Binding affinity to HCV in virus infected patient serum after 1 hr by sandwich ELISA; conditions: Hepacivirus hominis; in short: as §3
[10] = test system: Hepacivirus hominis; experiment: Inhibition of HCV envelope glycoprotein E2 to human Huh 7.5.1 cells after 1 hr by flow cytometry; in short: as §1
[11] = test system: Hepacivirus hominis; experiment: Ratio of binding affinity for HCV 2a envelope glycoprotein E2 to binding affinity for HCV 4a envelope glycoprotein E2; in short: as §2
[12] = test system: Hepatitis C virus subtype 4a; experiment: Binding affinity to HCV 4a envelope glycoprotein E2; in short: as §2
[13] = test system: CT26; experiment: Inhibition of HCV envelope glycoprotein E2 to […] cells expressing OCLN after 1 hr by flow cytometry; type: cell-based; conditions: Hepacivirus hominis
[14] = test system: Hepacivirus hominis; experiment: Ratio of binding affinity for HCV 1a envelope glycoprotein E2 to binding affinity for HCV 5a envelope glycoprotein E2; in short: as §2
[15] = test system: Hepacivirus hominis; experiment: Ratio of binding affinity for HCV 1a envelope glycoprotein E2 to binding affinity for HCV 4a envelope glycoprotein E2; in short: as §2
[16] = test system: Hepacivirus hominis; experiment: Ratio of binding affinity for HCV 1b envelope glycoprotein E2 to binding affinity for HCV 3a envelope glycoprotein E2; in short: as §2
[17] = test system: Hepacivirus hominis; experiment: Ratio of binding affinity for HCV 1b envelope glycoprotein E2 to binding affinity for HCV 4a envelope glycoprotein E2; in short: as §2
[18] = test system: Hepacivirus hominis; experiment: Ratio of binding affinity for HCV 2a envelope glycoprotein E2 to binding affinity for HCV 5a envelope glycoprotein E2; in short: as §2
[19] = test system: Hepatitis C virus subtype 6a; experiment: Binding affinity to HCV 6a envelope glycoprotein E2; in short: as §2
[20] = test system: Hepatitis C virus; experiment: Antiviral activity against HCV 2a JFH-1 in human Huh 7.5.1 cells cytoplasm assessed as inhibition of viral infection at 100 to 500 nM after 4 hrs by RT-PCR analysis; type: functional, organism-based; conditions: Hepacivirus hominis, in the assay text read “after overnight incubation” for “after 4 hrs”
In short: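 Huh-7.5.1 cells (4.5 × 10⁵/well) were co-cultured overnight at 37°C with 200 μl (7 × 10⁷ copies) of JFH-1 HCVcc and peptide at different final concentrations. After washing in DEPC-PBS, total RNA was extracted with Trizol and reverse transcribed. Intracellular HCV RNA was quantified by real-time PCR using 5′ NCR primers and normalized to GAPDH mRNA (means ± SEM, three experiments).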

[21] = test system: Hepacivirus hominis; experiment: Ratio of binding affinity for HCV 1b envelope glycoprotein E2 to binding affinity for HCV 6a envelope glycoprotein E2; in short: as §2
[22] = test system: Hepacivirus hominis; experiment: Ratio of binding affinity for HCV 1a envelope glycoprotein E2 to binding affinity for HCV 3a envelope glycoprotein E2; in short: as §2
[23] = test system: Hepacivirus hominis; experiment: Ratio of binding affinity for HCV 2a envelope glycoprotein E2 to binding affinity for HCV 6a envelope glycoprotein E2; in short: as §2
[24] = test system: Hepatitis C virus subtype 2a; experiment: Binding affinity to HCV 2a envelope glycoprotein E2; in short: as §2
[25] = test system: CT26; experiment: Inhibition of HCV envelope glycoprotein E2 to […] cells expressing CLDN1 after 1 hr by flow cytometry; type: cell-based; conditions: Hepacivirus hominis
[26] = test system: Hepatitis C virus subtype 3a; experiment: Binding affinity to HCV 3a envelope glycoprotein E2; in short: as §2
[27] = test system: Hepatitis C virus subtype 5a; experiment: Binding affinity to HCV 5a envelope glycoprotein E2; in short: as §2
[28] = test system: CT26; experiment: Inhibition of HCV envelope glycoprotein E2 to […] cells expressing SR-B1 after 1 hr by flow cytometry; type: cell-based; conditions: Hepacivirus hominis
[29] = test system: CT26; experiment: Inhibition of HCV envelope glycoprotein E2 to […] cells expressing CD81 after 1 hr by flow cytometry; type: cell-based; conditions: Hepacivirus hominis
[30] = test system: Hepatitis C virus; experiment: Antiviral activity against HCV 2a JFH-1 in human Huh 7.5.1 cells assessed as inhibition of viral infection at 100 to 500 nM after 4 hrs by Western blotting; type: functional, organism-based; conditions: Hepacivirus hominis; in short: as §4
[31] = test system: Hepacivirus hominis; experiment: Binding affinity to HCV GST-tagged envelope glycoprotein E2 after 1 hr by ELISA
In short: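 Indirect ELISA on wells coated with 0.3 nM E2-GST or GST (4°C, 7 h) and blocked with 2% BSA (37°C, 2 h). Biotin-labelled peptide at various concentrations was added for 30 min at 37°C, then HRP-streptavidin (1:1,000) for 1 h at 37°C. Signal was developed with o-phenylenediamine and read at 450 nm.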

[32] = test system: Hepatitis C virus JFH-1; experiment: Binding affinity to HCV 2a JFH-1 viral particle after 1 hr by indirect ELISA
In short: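 Wells were coated with 3 × 10⁵ JFH-1 HCVcc particles per well in carbonate buffer pH 9.6 (7 h, 4°C) and blocked with 1% BSA at 4°C overnight. Control culture medium served as comparison. Biotin-labelled peptide at different concentrations was incubated 30 min at 37°C, followed by HRP-streptavidin (1:1,000) for 1 h at 37°C. Signal was developed with o-phenylenediamine and read at A450 (triplicates; six experiments).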

[33] = test system: Hepatitis C virus; experiment: Antiviral activity against HCV 2a JFH-1 in human Huh 7.5.1 cells assessed as inhibition of viral infection at 100 to 500 nM after 4 hrs by immunofluorescence staining; type: functional, organism-based; conditions: Hepacivirus hominis, in the assay text read “after overnight incubation” for “after 4 hrs”; in short: as §4
[34] = test system: Hepatitis C virus; experiment: Binding affinity to HCV 1b envelope glycoprotein E2; conditions: Hepatitis C virus subtype 1b; in short: as §2

N=C(N)NCCC[C@H](NC(=O)CNC(=O)[C@H](Cc1ccccc1)NC(=O)CN)C(=O)N[C@@H](Cc1ccc(O)cc1)C(=O)N[C@@H](CCCNC(=N)N)C(=O)N[C@@H](CCCNC(=N)N)C(=O)N[C@@H](Cc1cnc[nH]1)C(=O)NCC(=O)N[C@@H](CO)C(=O)N1CCC[C@H]1C(=O)N[C@@H](Cc1c[nH]c2ccccc12)C(=O)O (H-GFGRYRRHGSPW-OH)
50 nM: Kd ([1]; read-out: Kd)
32%: cell-bound E2 remaining [2]

CC[C@H](C)[C@H](NC(=O)[C@@H](NC(=O)[C@H](CC(C)C)NC(=O)[C@@H](NC(=O)[C@H](CO)NC(=O)[C@@H](N)CC(C)C)C(C)C)C(C)C)C(=O)N[C@@H](CO)C(=O)N[C@@H](CCSC)C(=O)N[C@@H](Cc1ccccc1)C(=O)N[C@@H](CC(N)=O)C(=O)N[C@@H](C)C(=O)N[C@H](C(=O)O)C(C)C (H-LSVLVISMFNAV-OH)
Not Active: Kd [1]
30%: cell-bound E2 remaining [2]

CSCC[C@H](NC(=O)[C@@H](NC(=O)[C@H](CC(C)C)NC(=O)[C@@H]1CCCN1C(=O)[C@H](Cc1c[nH]c2ccccc12)NC(=O)[C@H](CC(N)=O)NC(=O)[C@H](CCCNC(=N)N)NC(=O)[C@H](Cc1cnc[nH]1)NC(=O)[C@H](CCCNC(=N)N)NC(=O)[C@H](C)NC(=O)[C@@H](N)CCSC)C(C)C)C(=O)N[C@H](C(=O)O)C(C)C (H-MARHRNWPLVMV-OH)
active: Activity [3] | Activity [6] | Activity [9] | inhibition [10] Dose-dependent effect | Activity [12] | Activity [19] | Activity [20] | Activity [24] | Activity [26] | Activity [27] | inhibition [29] | Activity [30] Dose-dependent effect | Activity [31] Dose-dependent effect | Activity [32] Dose-dependent effect | Activity [33] Dose-dependent effect | Activity [34]
inactive: Activity [5] | inhibition [13] | inhibition [25] | inhibition [28]
19 nM: Kd ([1]; read-out: Kd)
2: Ratio [4] | Ratio [7] | Ratio [8] | Ratio [11] | Ratio [14] | Ratio [15] | Ratio [16] | Ratio [17] | Ratio [18] | Ratio [21] | Ratio [22] | Ratio [23]

CC[C@H](C)[C@H](NC(=O)[C@H](C)NC(=O)[C@@H](N)CCSC)C(=O)NCC(=O)N1CCC[C@H]1C(=O)N[C@@H](Cc1ccc(O)cc1)C(=O)N1CCC[C@H]1C(=O)N[C@@H](C)C(=O)N[C@@H](CS)C(=O)NCC(=O)N[C@@H](CO)C(=O)NCC(=O)O (H-MAIGPYPACGSG-OH)
43 nM: Kd ([1]; read-out: Kd)
active: inhibition [10] Dose-dependent effect
7%: cell-bound E2 remaining [2]
